Activity calls are given as the source filed them. No cut-off for these calls is given here.
Columns and labels:
[1] = biological target: T1, Melanin-concentrating hormone receptor 1 (Homo sapiens, UniProt Q99705); test: Displacement of [125I]-MCH(4 to 19) from human MCHR1 expressed in CHO cell membranes after 1 hr liquid scintillation counting
[2] = biological target: Melanin-concentrating hormone receptor 1 (Rattus norvegicus, UniProt P97639); test: Displacement of [125I]-MCH(4 to 19) from rat MCHR1 expressed in CHO cell membranes after 1 hr by liquid scintillation counting
Sequence of Melanin-concentrating hormone receptor 1 (Rattus norvegicus, UniProt P97639) (P97639 whole entry): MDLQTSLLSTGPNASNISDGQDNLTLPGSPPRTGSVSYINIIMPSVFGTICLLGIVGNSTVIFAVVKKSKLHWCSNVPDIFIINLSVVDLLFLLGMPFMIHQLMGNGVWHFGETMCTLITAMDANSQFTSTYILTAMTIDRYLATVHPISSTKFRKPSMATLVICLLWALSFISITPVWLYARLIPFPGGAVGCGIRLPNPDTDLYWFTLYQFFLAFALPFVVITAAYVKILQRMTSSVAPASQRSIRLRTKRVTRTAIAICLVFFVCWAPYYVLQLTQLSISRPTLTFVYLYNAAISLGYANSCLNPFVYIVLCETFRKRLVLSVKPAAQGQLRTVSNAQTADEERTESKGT

[3] = system: Salmonella typhimurium; test: Mutagenicity in Salmonella typhimurium TA1537 assessed as increase in number of revertant colony at 313 ug/plate by Ames test in absence of S9 fraction; format: toxicity, organism-based; details: salmonella enterica subsp. enterica serovar typhimurium
[4] = system: Salmonella typhimurium; test: Mutagenicity in Salmonella typhimurium TA1537 assessed as increase in number of revertant colony up to 5000 ug/plate by Ames test in absence of S9 fraction; format: toxicity, organism-based; details: salmonella enterica subsp. enterica serovar typhimurium
In short: (§1)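 Ames test in Salmonella typhimurium TA1537, with and without S9 metabolic activation. A positive call is a more than two-fold increase in revertant colonies over vehicle control.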

[5] = Tmax in Sprague-Dawley rat at 1 mg/kg, po administered through cassette dosing by LC/MS/MS analysis; format: ADME, organism-based; details: in vivo
In short: (§2)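 Male SD rats, eight weeks old, fed; cassette dosing iv at 0.1 mg/kg or po at 1 mg/kg as a suspension in 0.5% methylcellulose, n = 3. Plasma taken from blood, deproteinized with acetonitrile, centrifuged, and the supernatant measured by LC/MS/MS. AUC covers 0–8 h.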

[6] = Total plasma clearance in Sprague-Dawley rat at 0.1 mg/kg, iv administered through cassette dosing by LC/MS/MS analysis; format: ADME, organism-based; in short: as §2
[7] = Cmax in Sprague-Dawley rat at 1 mg/kg, po administered through cassette dosing by LC/MS/MS analysis; format: ADME, organism-based; set-up: dose 1 mg/kg, route oral; details: in vivo; in short: as §2
[8] = AUC(0 to 8 hrs) in Sprague-Dawley rat at 1 mg/kg, po administered through cassette dosing by LC/MS/MS analysis; format: ADME, organism-based; set-up: dose 1 mg/kg, route oral; details: in vivo; in short: as §2
[9] = biological target: T1, Melanin-concentrating hormone receptor 1; test: Antagonist activity at human MCHR1 expressed in CHO cells assessed as inhibition of MCH-stimulated Ca2+ mobilization measured every 2 secs by fluorometric analysis; format: functional, cell-based
In short: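 Human MCHR1 stably transfected into CHO dhfr− cells; clone no.4 used. Cells seeded at 20000/well, cultured about 24 h at 37 °C in 5% CO2, loaded with Fluo4 dye for 30 min. Compound in 10 mM HEPES pH 7.4 buffer with 0.1% BSA added first, then MCH(4–19) at 2 nM final. Fluorescence read at 2 s intervals; inhibition % taken against ligand-only and DMSO-only wells.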

[10] = Oral bioavailability in Sprague-Dawley rat plasma at 1 mg/kg administered through cassette dosing by LC/MS/MS analysis; format: ADME, organism-based; in short: as §2
[11] = Volume of distribution at steady state in Sprague-Dawley rat at 0.1 mg/kg, iv administered through cassette dosing by LC/MS/MS analysis; format: ADME, organism-based; details: in vivo, read-out: Vdss; in short: as §2
[12] = Ratio of drug level in brain to plasma in po dosed DIO-F344/Jcl rat; format: ADME, organism-based; details: read-out: BPR
[13] = system: Rattus norvegicus; test: Antiobesity activity in DIO-F344/Jcl rat assessed as reduction in body weight at 3 mg/kg, po dosed for 2 weeks and measured every 2 or 3 days relative to vehicle control; format: functional, organism-based
In short: (§3)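 DIO-F344 rats, 48 weeks old, habituated and grouped as for the acute study. Dosed orally once daily for 2 weeks at 2 mL/kg in 0.5% methylcellulose, 1–3 h before dark onset, after body weight measurement; n = 6. Sibutramine positive control. Food intake read every 2 or 3 days. Body weight change is taken as percent of initial weight; mean and SD reported.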

[14] = system: Rattus norvegicus; test: Trough plasma concentration in DIO-F344/Jcl rat at 10 mg/kg, po; format: ADME, organism-based; details: in vivo, read-out: Cmin
[15] = system: Rattus norvegicus; test: Anorectic effect in DIO-F344/Jcl rat at 3 mg/kg, po administered for 2 days started 2 hrs prior to onset of dark period measured during compound dosing; format: functional
In short: (§4)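 Male DIO-F344/Jcl rats, 44 weeks old, on high-fat diet from 5 weeks of age. Singly housed on powder high-fat diet and habituated to oral dosing with tap water, then grouped by day-0 food intake and body weight. Oral dosing at 2 mL/kg in 0.5% methylcellulose 2 h before dark onset for 2 days, n = 6. Two-day food intake is expressed as inhibition rate versus vehicle.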

[16] = system: Rattus norvegicus; test: Anorectic effect in DIO-F344/Jcl rat assessed as reduction in cumulative food intake at 10 mg/kg, po administered once daily for 2 weeks measured during compound dosing; set-up: scale not given: the % may be the effect or the level left
[17] = organism: Mus musculus; test: Anorectic effect in wild type mouse assessed as reduction in food intake; format: functional, organism-based
[18] = organism: Mus musculus; test: Toxicity in MCHR deficient mouse assessed as effect on food intake; format: organism-based; details: in vivo
[19] = system: Rattus norvegicus; test: Anorectic effect in DIO-F344/Jcl rat at 10 mg/kg, po administered for 2 days started 2 hrs prior to onset of dark period measured during compound dosing; format: functional; in short: as §4
[20] = system: Rattus norvegicus; test: Antiobesity activity in DIO-F344/Jcl rat assessed as reduction in body weight at 10 mg/kg, po dosed for 2 weeks and measured every 2 or 3 days relative to vehicle control; format: functional; set-up: scale not given: the % may be the effect or the level left; in short: as §3
[21] = biological target: Cytochrome P450 2C9 (Homo sapiens, UniProt P11712); test: Reversal inhibition of CYP2C9 (unknown origin) at 10 uM; format: ADME
Sequence of Cytochrome P450 2C9 (P11712 whole entry): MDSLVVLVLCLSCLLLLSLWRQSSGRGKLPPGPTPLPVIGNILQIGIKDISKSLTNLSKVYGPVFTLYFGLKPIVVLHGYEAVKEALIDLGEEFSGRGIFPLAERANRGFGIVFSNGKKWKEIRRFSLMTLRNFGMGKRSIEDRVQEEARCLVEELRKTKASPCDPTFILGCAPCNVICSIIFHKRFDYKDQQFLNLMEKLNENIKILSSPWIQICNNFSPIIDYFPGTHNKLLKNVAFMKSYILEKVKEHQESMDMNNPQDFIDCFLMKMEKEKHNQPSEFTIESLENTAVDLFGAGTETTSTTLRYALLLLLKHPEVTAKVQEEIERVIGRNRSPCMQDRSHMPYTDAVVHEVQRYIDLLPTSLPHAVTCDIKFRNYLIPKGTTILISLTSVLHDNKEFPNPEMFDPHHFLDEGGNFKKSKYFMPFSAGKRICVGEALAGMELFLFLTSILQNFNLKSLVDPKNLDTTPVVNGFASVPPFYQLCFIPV

[22] = biological target: T2, Cytochrome P450 1A2 (Homo sapiens, UniProt P05177); test: Reversal inhibition of CYP1A2 (unknown origin) at 10 uM; format: ADME
T2 sequence (P05177 whole entry): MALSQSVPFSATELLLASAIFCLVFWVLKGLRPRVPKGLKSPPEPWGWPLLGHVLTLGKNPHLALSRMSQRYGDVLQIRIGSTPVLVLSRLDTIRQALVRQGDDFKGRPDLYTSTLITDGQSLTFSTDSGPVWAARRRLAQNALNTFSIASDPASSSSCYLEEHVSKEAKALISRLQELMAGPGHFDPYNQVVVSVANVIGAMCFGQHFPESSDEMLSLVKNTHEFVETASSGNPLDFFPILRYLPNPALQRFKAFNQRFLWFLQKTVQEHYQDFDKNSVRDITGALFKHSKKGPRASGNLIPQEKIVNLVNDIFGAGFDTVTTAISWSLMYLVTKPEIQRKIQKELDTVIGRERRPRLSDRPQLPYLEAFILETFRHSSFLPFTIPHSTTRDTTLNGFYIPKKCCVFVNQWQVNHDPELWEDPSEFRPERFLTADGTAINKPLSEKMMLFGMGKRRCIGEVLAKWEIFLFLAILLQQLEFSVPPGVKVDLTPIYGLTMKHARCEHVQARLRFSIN

[23] = biological target: Cytochrome P450 3A4 (Homo sapiens, UniProt P08684); test: Reversal inhibition of CYP3A4 (unknown origin) at 10 uM; format: ADME
Sequence of Cytochrome P450 3A4 (P08684 whole entry): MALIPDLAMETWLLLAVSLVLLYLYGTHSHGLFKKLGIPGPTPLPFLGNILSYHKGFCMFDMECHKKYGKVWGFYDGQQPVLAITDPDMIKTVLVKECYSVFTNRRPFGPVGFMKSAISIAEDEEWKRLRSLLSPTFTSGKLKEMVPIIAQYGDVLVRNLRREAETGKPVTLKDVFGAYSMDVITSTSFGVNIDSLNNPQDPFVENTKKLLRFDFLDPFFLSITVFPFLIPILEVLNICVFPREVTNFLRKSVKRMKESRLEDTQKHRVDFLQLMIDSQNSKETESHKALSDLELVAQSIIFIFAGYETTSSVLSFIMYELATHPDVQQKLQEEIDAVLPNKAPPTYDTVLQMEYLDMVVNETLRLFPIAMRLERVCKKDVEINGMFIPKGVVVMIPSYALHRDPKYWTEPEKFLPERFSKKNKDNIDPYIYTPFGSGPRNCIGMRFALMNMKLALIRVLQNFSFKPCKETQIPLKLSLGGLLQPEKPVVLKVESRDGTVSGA

[24] = system: Rattus norvegicus; test: Antiobesity activity in DIO-F344/Jcl rat assessed as reduction in body weight at 5 mg/kg, po dosed for 2 weeks and measured every 2 or 3 days relative to vehicle control; format: functional; set-up: scale not given: the % may be the effect or the level left; in short: as §3
[25] = Fraction unbound in DIO-F344/Jcl rat plasma at 10 mg/kg, po; format: ADME, organism-based
[26] = system: Plasma; test: Unbound plasma concentration in DIO-F344/Jcl rat at 10 mg/kg, po; format: ADME, organism-based; details: in vivo
[27] = system: Rattus norvegicus; test: Anorectic effect in DIO-F344/Jcl rat assessed as reduction in cumulative food intake at 5 mg/kg, po administered once daily for 2 weeks measured during compound dosing; set-up: scale not given: the % may be the effect or the level left
[28] = biological target: Cytochrome P450 2D6 (Homo sapiens, UniProt P10635); test: Reversal inhibition of CYP2D6 (unknown origin) at 10 uM; format: ADME
Sequence of Cytochrome P450 2D6 (P10635 whole entry): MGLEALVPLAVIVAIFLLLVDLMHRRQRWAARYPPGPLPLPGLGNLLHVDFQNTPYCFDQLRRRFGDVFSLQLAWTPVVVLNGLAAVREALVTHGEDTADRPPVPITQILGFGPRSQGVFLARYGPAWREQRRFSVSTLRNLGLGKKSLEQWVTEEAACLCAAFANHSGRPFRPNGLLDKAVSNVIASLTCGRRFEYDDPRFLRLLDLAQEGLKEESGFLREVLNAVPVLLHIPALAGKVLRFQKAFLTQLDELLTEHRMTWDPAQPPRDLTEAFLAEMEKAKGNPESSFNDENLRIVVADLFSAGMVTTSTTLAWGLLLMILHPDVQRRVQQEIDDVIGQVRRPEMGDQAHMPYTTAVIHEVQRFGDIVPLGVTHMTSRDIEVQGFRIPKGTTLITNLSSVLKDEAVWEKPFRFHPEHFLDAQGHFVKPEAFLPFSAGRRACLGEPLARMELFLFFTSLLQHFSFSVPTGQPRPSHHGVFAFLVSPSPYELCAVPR

[29] = biological target: T3, Cytochrome P450 2C8 (Homo sapiens, UniProt P10632); test: Reversal inhibition of CYP2C8 (unknown origin) at 10 uM; format: ADME
T3 sequence (P10632 whole entry): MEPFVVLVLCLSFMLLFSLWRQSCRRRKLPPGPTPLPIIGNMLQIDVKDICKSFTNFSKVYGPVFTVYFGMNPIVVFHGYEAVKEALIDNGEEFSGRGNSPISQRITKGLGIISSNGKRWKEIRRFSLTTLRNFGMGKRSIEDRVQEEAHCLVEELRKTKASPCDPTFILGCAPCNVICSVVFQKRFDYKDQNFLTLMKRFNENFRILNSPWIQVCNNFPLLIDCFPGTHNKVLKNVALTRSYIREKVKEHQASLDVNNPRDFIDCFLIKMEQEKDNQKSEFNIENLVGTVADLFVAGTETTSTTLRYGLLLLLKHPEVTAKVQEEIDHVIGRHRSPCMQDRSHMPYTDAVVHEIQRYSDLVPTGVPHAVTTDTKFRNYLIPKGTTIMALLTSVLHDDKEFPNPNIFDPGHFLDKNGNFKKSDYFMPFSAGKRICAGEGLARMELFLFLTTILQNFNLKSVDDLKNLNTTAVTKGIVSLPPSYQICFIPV

[30] = system: Salmonella typhimurium; test: Mutagenicity in Salmonella typhimurium TA1537 assessed as increase in number of revertant colony at 250 ug/plate by Ames test in absence of S9 fraction; format: toxicity, organism-based; details: salmonella enterica subsp. enterica serovar typhimurium; in short: as §1
[31] = system: Salmonella typhimurium; test: Mutagenicity in Salmonella typhimurium TA1537 at 250 ug by Ames test in presence of S9 fraction; format: toxicity, organism-based, Salmonella enterica subsp. enterica serovar Typhimurium; in short: as §1

T1 sequence (Q99705 whole entry): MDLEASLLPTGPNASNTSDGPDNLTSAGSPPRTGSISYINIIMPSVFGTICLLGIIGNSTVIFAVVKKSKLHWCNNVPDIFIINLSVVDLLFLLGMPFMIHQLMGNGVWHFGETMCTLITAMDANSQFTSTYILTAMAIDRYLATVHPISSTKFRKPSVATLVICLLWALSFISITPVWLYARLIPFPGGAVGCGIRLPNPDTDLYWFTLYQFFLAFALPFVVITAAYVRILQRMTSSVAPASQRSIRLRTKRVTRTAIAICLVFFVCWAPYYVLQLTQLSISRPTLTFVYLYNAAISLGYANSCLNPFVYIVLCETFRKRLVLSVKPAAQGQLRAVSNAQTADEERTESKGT

CCCn1nc2ccc(-n3ccc(OCc4ccc(Cl)cc4)cc3=O)cc2c1C
IC50 [1]: 210 nM | IC50 [2]: 130 nM

Cc1c2cc(-n3ccc(OCc4cc(C(F)(F)F)cs4)cc3=O)ccc2nn1C
IC50 [1]: 74 nM | IC50 [2]: 38 nM

Cc1c2cc(-n3ccc(OCc4nc(C(F)(F)F)cs4)cc3=O)ccc2nn1C
IC50 [1]: 130 nM | IC50 [2]: 76 nM

Cc1c2cc(-n3ccc(OCc4csc(C(F)(F)F)c4)cc3=O)ccc2nn1C
fold change (FC) [3]: 2 | IC50 [1]: 90 nM | IC50 [2]: 70 nM

Cc1c2cc(-n3ccc(OCc4ccc(F)cc4)cc3=O)ccc2nn1C1CC1
IC50 [1]: 43 nM | Activity [4]: Non-toxic | IC50 [2]: 35 nM

CCn1nc2ccc(-n3ccc(OCc4ccc(Cl)cc4)cc3=O)cc2c1C
IC50 [1]: 140 nM | IC50 [2]: 65 nM

Cc1c2cc(-n3ccc(OCc4ccc(C(F)(F)F)s4)cc3=O)ccc2nn1C
IC50 [1]: 170 nM | IC50 [2]: 90 nM

Cc1c2cc(-n3ccc(OCc4ccc(F)cc4)cc3=O)ccc2nn1C
IC50 [1]: 110 nM | Activity [4]: Non-toxic | IC50 [2]: 76 nM

Cc1c2cc(-n3ccc(OCc4csc(C(F)(F)F)n4)cc3=O)ccc2nn1C
IC50 [1]: 230 nM | IC50 [2]: 130 nM

Cc1c2cc(-n3ccc(OCc4ccc(Cl)cc4)cc3=O)ccc2nn1C1CC1
Tmax [5]: 4 h | clearance [6]: 3.45 mL/min/kg | Cmax [7]: 291 ng/mL | AUC(0-t) at 6 h [8]: 1810 ng·h/mL | IC50 [9]: 33 nM | bioavailability [10]: 37% | IC50 [1]: 31 nM | Activity [4]: Non-toxic | Vd [11]: 0.676 L/kg | IC50 [2]: 23 nM

Cc1c2cc(-n3ccc(OCc4csc(C(F)(F)F)c4)cc3=O)ccc2nn1C1CC1
Tmax [5]: 2.7 h | Kp [12]: 0.66 | clearance [6]: 4.93 mL/min/kg | Cmax [7]: 426 ng/mL | Activity [13]: Active | AUC(0-t) at 6 h [8]: 2880 ng·h/mL | concentration [14]: 3.36 µM | IC50 [9]: 79 nM | bioavailability [10]: 78% | Activity [15]: 21.5% | IC50 [1]: 38 nM | Activity [16]: 23.2% | Activity [17]: Dose-dependent effect | Activity [18]: Non-toxic | Activity [19]: 30.6% | Activity [20]: 7.6% | inhibition (INH) [21]: Not Active | inhibition (INH) [22]: Not Active | inhibition (INH) [23]: Not Active | Activity [24]: 3.9% | fraction unbound [25]: 0.022 | Cp(f) [26]: 73.9 nM | Activity [27]: 12.2% | inhibition (INH) [28]: Not Active | Activity [4]: Non-toxic | Vd [11]: 0.949 L/kg | IC50 [2]: 26 nM | inhibition (INH) [29]: Not Active

Cc1c2cc(-n3ccc(OCc4ccc(Cl)cc4)cc3=O)ccc2nn1C
fold change (FC) [30]: 2 | IC50 [1]: 35 nM | Activity [31]: Non-toxic | IC50 [2]: 36 nM

Cn1c(C2CC2)cc2ccc(-n3ccc(OCc4ccc(Cl)cc4)cc3=O)cc21
IC50 [1]: 150 nM

Cc1nn(C)c2ccc(-n3ccc(OCc4ccc(Cl)cc4)cc3=O)cc12
IC50 [1]: 99 nM

Cc1c(C2CC2)nn2ccc(-n3ccc(OCc4ccc(Cl)cc4)cc3=O)cc12
IC50 [1]: 69 nM
